Data published in ChEMBL document CHEMBL2069265, “Synthesis and biological evaluation of optically active conjugated γ- and δ-lactone derivatives” (2012).
In brackets after ≈: the same amount, converted by molar mass. Activity calls are given as the source filed them. The calls are words filed in the database; no cut-off is given here.

Tests used:
[1] = system: Radical scavenging activity; test: Antioxidant activity assessed as DPPH radical scavenging activity at 10 to 80 uM; format: functional
Outline: (§1)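 DPPH radical scavenging per Blois; compounds 10–80 µM in methanol (some runs 10–200 µM, values reported at 80 µM). Absorbance at 517 nm; scavenging % = (A517 control − A517 sample)/A517 control × 100. Alpha tocopherol as control. Means ± SD of three parallel measurements.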

[2] = system: Pseudomonas aeruginosa; test: Antibacterial activity against Pseudomonas aeruginosa ATCC 9027 after 24 hrs; format: functional, organism-based
[3] = system: Staphylococcus aureus; test: Antibacterial activity against Staphylococcus aureus ATCC 6538 at 10 to 100 mg/ml after 24 hrs by disc diffusion method; format: functional
Outline: (§2)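 Modified disc diffusion: LB agar plates seeded at 10^6 cells/mL; 6 mm filter discs soaked in 50 µL of compound at 10–100 mg/mL in DMSO or methanol, placed on plates, 37 °C for 24 h. Inhibition zone ≥7 mm scored susceptible. Solvent discs tested; positive controls gentamicine, streptomycine or nystatin discs at 10 mg/mL.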

[4] = system: Pseudomonas aeruginosa; test: Antibacterial activity against Pseudomonas aeruginosa ATCC 9027 at 10 to 100 mg/ml after 24 hrs by disc diffusion method; format: functional, organism-based; outline: as §2
[5] = system: Bacillus subtilis; test: Antibacterial activity against Bacillus subtilis ATCC 6633 at 10 to 100 mg/ml after 24 hrs by disc diffusion method; format: functional; outline: as §2
[6] = system: Staphylococcus aureus; test: Antibacterial activity against Staphylococcus aureus ATCC 6538 after 24 hrs; format: functional
[7] = system: Escherichia coli; test: Antibacterial activity against Escherichia coli ATCC 3509 after 24 hrs; format: functional
[8] = system: Bacillus subtilis; test: Antibacterial activity against Bacillus subtilis ATCC 6633 after 24 hrs; format: functional
[9] = system: Candida albicans; test: Antifungal activity against Candida albicans ATCC 10231 at 10 to 100 mg/ml after 24 hrs by disc diffusion method; format: functional; outline: as §2
[10] = system: Liver microsomes; test: Antioxidant activity in Wistar rat liver microsomes assessed as reduction of lipid peroxidase activity by TBA assay; format: functional; parameters: concentration or dose not given beside the values; conditions: Microsome
Outline: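 TBA assay of lipid peroxidation in liver microsomes isolated from three Wistar rats, following Raj et al.; reduced lipid peroxidase activity taken as antioxidant activity, expressed as %.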

[11] = system: Candida albicans; test: Antifungal activity against Candida albicans ATCC 10231 after 24 hrs; format: functional
[12] = system: Escherichia coli; test: Antibacterial activity against Escherichia coli ATCC 3509 at 10 to 100 mg/ml after 24 hrs by disc diffusion method; format: functional; outline: as §2
[13] = Metal chelating activity of the compound assessed as ratio of Fe2+ concentration to compound concentration; format: functional
Outline: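 Fe3+ reducing activity by modified ferrozine method; [Fe2+] calculated from extinction coefficient 27,900 M-1cm-1 of Fe(ferrozine)2+ complex, expressed as µM Fe2+ per µM compound. Means ± SD of three parallel measurements.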

[14] = system: Radical scavenging activity; test: Antioxidant activity assessed as DPPH radical scavenging activity at 80 uM; format: functional; outline: as §1
[15] = system: Radical scavenging activity; test: Antioxidant activity assessed as DPPH radical scavenging activity at 11 to 1000 uM; format: functional
Outline: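 DPPH scavenging in methanol, read as loss of absorbance at 517 nm, value obtained over 1000–11 µM compound; % = (A517 control − A517 sample)/A517 control × 100. Alpha tocopherol control; three parallel measurements, means ± SD.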

[16] = system: Radical scavenging activity; test: Antioxidant activity assessed as DPPH radical scavenging activity at 11 uM; format: functional
Outline: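 DPPH radical scavenging at 11 µM compound in methanol, absorbance at 517 nm; % scavenging calculated from control versus sample A517. Alpha tocopherol control; mean ± SD of three parallel measurements.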

[17] = system: Staphylococcus aureus; test: Antibacterial activity against Staphylococcus aureus ATCC 6538 at 50 mg/ml after 24 hrs by disc diffusion method; format: functional; conditions: ATCC 6538, 24 h, read-out: DIZ
Outline: (§3)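 Disc diffusion on LB agar seeded at 10^6 cells/mL. 6 mm discs are saturated with 50 µL compound solution in DMSO or methanol and incubated at 37 °C for 24 h. Inhibition zones of 7 mm or more are counted as susceptible. Solvent discs are run, with streptomycine discs (10 mg/mL) as positive control.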

[18] = system: Escherichia coli; test: Antibacterial activity against Escherichia coli ATCC 3509 at 50 mg/ml after 24 hrs by disc diffusion method; format: functional; conditions: ATCC 3509, 24 h, read-out: DIZ; outline: as §3
[19] = system: Bacillus subtilis; test: Antibacterial activity against Bacillus subtilis ATCC 6633 at 50 mg/ml after 24 hrs by disc diffusion method; format: functional, organism-based
Outline: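 Disc diffusion on LB agar plates inoculated with 10^6 cells/mL. 6 mm filter discs saturated with 50 µL of compound solution (10–100 mg/mL in DMSO or methanol), placed on plates and incubated at 37 °C for 24 h. Inhibition zone diameter read; zones of 7 mm or more scored as susceptible. Solvent discs tested; gentamicine disc (10 mg/mL) as positive control.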

Row | Compound | Activity [1] | MIC [2] | diameter of the inhibition zone (DIZ) [3] | diameter of the inhibition zone (DIZ) [4] | diameter of the inhibition zone (DIZ) [5] | MIC ([6]; ATCC 6538, 24 h) [µg/mL] | MIC ([7]; ATCC 3509, 24 h) [µg/mL] | MIC ([8]; ATCC 6633, 24 h) [µg/mL] | diameter of the inhibition zone (DIZ) [9] | Activity [10] | MIC ([11]; ATCC 10231, 24 h) [µg/mL] | diameter of the inhibition zone (DIZ) [12] | MIC [6] | MIC [7] | Ratio [13] | MIC [8] | MIC [11] | further results
1 | CC1=CC[C@H](c2cccs2)OC1=O | inactive | inactive | 10 mm | inactive | 7 mm | 25 (≈ 129 µM) | 25 (≈ 129 µM) | 25 (≈ 129 µM) | 9 mm | inactive | 25 (≈ 129 µM) | 9 mm |  |  |  |  |  | 
2 | O=C1C=CCC(c2ccco2)O1 (racemic) |  | inactive | inactive | inactive | inactive |  |  |  | inactive | 24.5% |  | inactive | inactive | inactive | 0 | inactive | inactive | Activity [14]: 38.1%
3 | O=C1C=CC[C@H](c2cccs2)O1 | inactive | inactive | 8.5 mm | inactive | 7 mm | 40 (≈ 222 µM) | 50 (≈ 277 µM) | 50 (≈ 277 µM) | 7 mm | inactive | 40 (≈ 222 µM) | 7 mm |  |  | 0.04 |  |  | 
4 | CC1=CC[C@@H](c2cccs2)OC1=O | inactive | inactive | 7 mm | inactive | 11 mm | 25 (≈ 129 µM) | 25 (≈ 129 µM) | 25 (≈ 129 µM) | 9 mm | inactive | 25 (≈ 129 µM) | 8 mm |  |  |  |  |  | 
5 | O=C1C=CC(c2cccs2)O1 (racemic) | inactive | inactive | inactive | inactive | inactive |  |  |  | 9 mm | 58.8% | 100 (≈ 602 µM) | inactive | inactive | inactive | 0.44 | inactive |  | 
6 | O=C1C=CC[C@@H](c2cccs2)O1 | 14% | inactive | 7 mm | inactive | 8.5 mm | 50 (≈ 277 µM) | 30 (≈ 166 µM) | 20 (≈ 111 µM) | 7 mm | inactive | 30 (≈ 166 µM) | 8.5 mm |  |  | 0 |  |  | 
7 | O=C1C=CC[C@@H](c2ccco2)O1 |  | inactive | inactive | inactive | inactive |  |  |  | inactive | 7.45% |  | inactive | inactive | inactive | 0 | inactive | inactive | Activity [14]: 38%
8 | O=C1C=CCC(c2cccs2)O1 (racemic) |  | inactive | 8.5 mm | inactive | 8.5 mm | 30 (≈ 166 µM) | 20 (≈ 111 µM) | 10 (≈ 55.5 µM) | 9 mm |  | 25 (≈ 139 µM) | 8.5 mm |  |  |  |  |  | 
9 | O=C1C=CC[C@H](c2ccco2)O1 | inactive | inactive | inactive | inactive | inactive |  |  |  | inactive | 9% |  | inactive | inactive | inactive | 0.0092 | inactive | inactive | 
10 | CC1=CCC(c2cccs2)OC1=O (racemic) |  | inactive | 7.5 mm | inactive | inactive | 25 (≈ 129 µM) | 12 (≈ 61.8 µM) |  | 12 mm |  | 25 (≈ 129 µM) | 8 mm |  |  |  | inactive |  | Activity [15]: 7.11%
11 | CC1=CC(c2cccs2)OC1=O (racemic) |  | inactive | inactive | inactive | inactive |  |  |  | 7.5 mm |  | 25 (≈ 139 µM) | inactive | inactive | inactive |  | inactive |  | Activity [16]: 93.3%
12 | O=C1C=C[C@@H](c2cccs2)O1 | inactive | inactive | inactive | inactive | inactive |  |  |  | inactive | 54.7% |  | inactive | inactive | inactive | 0.015 | inactive | inactive | 
13 | Cc1c(C)c2c(c(C)c1O)CC[C@@](C)(CCC[C@H](C)CCC[C@H](C)CCCC(C)C)O2 | 66.2% |  |  |  |  |  |  |  |  |  |  |  |  |  |  |  |  | 
14 | CN[C@@H]1[C@H](O[C@H]2[C@H](O[C@H]3[C@H](O)[C@@H](O)[C@H](N=C(N)N)[C@@H](O)[C@@H]3N=C(N)N)O[C@@H](C)[C@]2(O)C=O)O[C@@H](CO)[C@H](O)[C@H]1O [STREPTOMYCIN] |  |  |  |  |  |  |  |  |  |  |  |  |  |  |  |  |  | zone of inhibition at 50000 µg/mL [17]: 15 mm; zone of inhibition at 50000 µg/mL [18]: 18 mm
15 | GENTAMICIN |  |  |  |  |  |  |  |  |  |  |  |  |  |  |  |  |  | inhibition zone (IZ) [19]: 17 mm
16 | CC1=C[C@@H](c2cccs2)OC1=O |  | inactive | inactive | inactive | inactive |  | 25 (≈ 139 µM) |  | inactive |  |  | 9.5 mm | inactive |  |  | inactive | inactive | Activity [16]: 50.6%
